# Experimental data reported in ChEMBL document CHEMBL1152452, “Modifications incorporated in CpG motifs of oligodeoxynucleotides lead to antagonist activity of toll-like receptors 7 and 9” (2009).
# The source made the active and inactive calls. No cut-off for these calls is given here.
# Experiments:
# Mus musculus [1] = assay: Immunostimulatory activity in C57BL/6 mouse assessed as inhibition of LPS-induced MCP1 production in serum at 10 mg/kg, sc administered 24 hrs prior to LPS challenge measured after 2 hrs by Luminex multiplex assay
# Mus musculus [2] = assay: Immunostimulatory activity in C57BL/6 mouse assessed as inhibition of 5'-CTATCTGACGTTCTCTGT-3'-induced IL10 production in serum at 5 mg/kg, sc administered 24 hrs prior to 5'-CTATCTGACGTTCTCTGT-3' challenge measured after 2 hrs by Luminex multiplex assay; type: functional; settings: C57BL/6, sc, route subcutaneous
# Mus musculus [3] = assay: Immunostimulatory activity in C57BL/6 mouse assessed as inhibition of 0.25 mg/kg 5'-CTATCTGACGTTCTCTGT-3'-induced IL12 production in serum at 10 mg/kg, sc administered 24 hrs prior to 5'-CTATCTGACGTTCTCTGT-3' challenge measured after 2 hrs by sandwich ELISA; type: functional
# Procedure, shortened: (§1)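 C57BL/6 mice received 10 mg/kg ODN sc in the right flank. After 24 h, the CpG TLR9 agonist ODN was given sc in the left flank at 0.25, 0.5 or 1 mg/kg. Serum IL-12 was measured by ELISA 2 h after challenge. Naive mice served as reference. Representative of two experiments.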
# Mus musculus [4] = assay: Immunostimulatory activity in C57BL/6 mouse assessed as inhibition of 5'-CTATCTGACGTTCTCTGT-3'-induced IL6 production in serum at 5 mg/kg, sc administered 24 hrs prior to 5'-CTATCTGACGTTCTCTGT-3' challenge measured after 2 hrs by Luminex multiplex assay; type: functional; settings: C57BL/6, sc, route subcutaneous
# Mus musculus [5] = assay: Immunostimulatory activity in C57BL/6 mouse assessed as inhibition of TLR3 agonist-induced MIP1a production in serum at 10 mg/kg, sc administered 24 hrs prior to TLR3 agonist challenge measured after 2 hrs by Luminex multiplex assay
# Mus musculus [6] = assay: Immunostimulatory activity in C57BL/6 mouse assessed as inhibition of TLR3 agonist-induced IL12 production in serum at 10 mg/kg, sc administered 24 hrs prior to TLR3 agonist challenge measured after 2 hrs by Luminex multiplex assay
# Mus musculus [7] = assay: Immunostimulatory activity in C57BL/6 mouse assessed as inhibition of 5'-CTATCTGACGTTCTCTGT-3'-induced MIG production in serum at 5 mg/kg, sc administered 24 hrs prior to 5'-CTATCTGACGTTCTCTGT-3' challenge measured after 2 hrs by Luminex multiplex assay; type: functional; settings: C57BL/6, sc, route subcutaneous
# Mus musculus [8] = assay: Immunostimulatory activity in C57BL/6 mouse assessed as inhibition of 1 mg/kg 5'-CTATCTGACGTTCTCTGT-3'-induced IL12 production in serum at 10 mg/kg, sc administered 24 hrs prior to 5'-CTATCTGACGTTCTCTGT-3' challenge measured after 2 hrs by sandwich ELISA; type: functional
# Procedure, shortened: as §1
# Mus musculus [9] = assay: Immunostimulatory activity in C57BL/6 mouse assessed as inhibition of 5'-CTATCTGACGTTCTCTGT-3'-induced MCP1 production in serum at 5 mg/kg, sc administered 24 hrs prior to 5'-CTATCTGACGTTCTCTGT-3' challenge measured after 2 hrs by Luminex multiplex assay; type: functional; settings: C57BL/6, sc, route subcutaneous
# Mus musculus [10] = assay: Immunostimulatory activity in C57BL/6 mouse assessed as inhibition of TLR3 agonist-induced IP10 production in serum at 10 mg/kg, sc administered 24 hrs prior to TLR3 agonist challenge measured after 2 hrs by Luminex multiplex assay
# Mus musculus [11] = assay: Immunostimulatory activity in C57BL/6 mouse assessed as inhibition of 5'-CTATCTGACGTTCTCTGT-3'-induced TNFalpha production in serum at 5 mg/kg, sc administered 24 hrs prior to 5'-CTATCTGACGTTCTCTGT-3' challenge measured after 2 hrs by Luminex multiplex assay; type: functional; settings: C57BL/6, sc, route subcutaneous
# Mus musculus [12] = assay: Immunostimulatory activity in C57BL/6 mouse assessed as inhibition of LPS-induced TNFalpha production in serum at 10 mg/kg, sc administered 24 hrs prior to LPS challenge measured after 2 hrs by Luminex multiplex assay
# Mus musculus [13] = assay: Immunostimulatory activity in C57BL/6 mouse assessed as inhibition of 5'-CTATCTGACGTTCTCTGT-3'-induced KC production in serum at 5 mg/kg, sc administered 24 hrs prior to 5'-CTATCTGACGTTCTCTGT-3' challenge measured after 2 hrs by Luminex multiplex assay; type: functional; settings: C57BL/6, sc, route subcutaneous
# Mus musculus [14] = assay: Immunostimulatory activity in C57BL/6 mouse assessed as inhibition of LPS-induced MIP1a production in serum at 10 mg/kg, sc administered 24 hrs prior to LPS challenge measured after 2 hrs by Luminex multiplex assay
# Mus musculus [15] = assay: Immunostimulatory activity in C57BL/6 mouse assessed as inhibition of TLR7 agonist-induced IL10 production in serum at 5 mg/kg, sc administered 24 hrs prior to TLR7 agonist challenge measured after 2 hrs by Luminex multiplex assay; type: functional; settings: C57BL/6, sc, route subcutaneous
# Mus musculus [16] = assay: Immunostimulatory activity in C57BL/6 mouse assessed as inhibition of 5'-CTATCTGACGTTCTCTGT-3'-induced IP10 production in serum at 5 mg/kg, sc administered 24 hrs prior to 5'-CTATCTGACGTTCTCTGT-3' challenge measured after 2 hrs by Luminex multiplex assay; type: functional; settings: C57BL/6, sc, route subcutaneous
# Mus musculus [17] = assay: Immunostimulatory activity in C57BL/6 mouse assessed as inhibition of TLR3 agonist-induced IL6 production in serum at 10 mg/kg, sc administered 24 hrs prior to TLR3 agonist challenge measured after 2 hrs by Luminex multiplex assay
# Mus musculus [18] = assay: Immunostimulatory activity in C57BL/6 mouse assessed as inhibition of TLR3 agonist-induced TNFalpha production in serum at 10 mg/kg, sc administered 24 hrs prior to TLR3 agonist challenge measured after 2 hrs by Luminex multiplex assay
# Mus musculus [19] = assay: Immunostimulatory activity in C57BL/6 mouse assessed as inhibition of TLR7 agonist-induced IP10 production in serum at 5 mg/kg, sc administered 24 hrs prior to TLR7 agonist challenge measured after 2 hrs by Luminex multiplex assay; type: functional; settings: C57BL/6, sc, route subcutaneous
# Mus musculus [20] = assay: Immunostimulatory activity in sc dosed C57BL/6 mouse assessed as inhibition of 5'-CTATCTGACGTTCTCTGT-3'-induced IL12 production in serum administered 24 hrs prior to 5'-CTATCTGACGTTCTCTGT-3' challenge measured after 2 hrs by sandwich ELISA; type: functional, organism-based
# Procedure, shortened: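 Test ODN was given sc in the right flank of C57BL/6 mice at 2, 5 or 10 mg/kg. After 24 h (or 24, 48 or 72 h in the duration study), the agonist ODN was given sc in the left flank at 0.25, 0.5 or 1 mg/kg (0.5 mg/kg by default). Serum was taken 2 h later by retro-orbital bleed, and IL-12 was measured by sandwich ELISA.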
structure (smiles),measurement,setting,value
COC1[C@H](n2cnc3c(=O)[nH]c(N)nc32)O[C@H](COP(=O)(S)O[C@H]2C[C@H](n3cc(C)c(N)nc3=O)O[C@@H]2COP(=O)(S)O[C@H]2C[C@H](n3cnc4c(N)ncnc43)O[C@@H]2COP(=O)(S)O[C@H]2C[C@H](n3cnc4c(=O)[nH]c(N)nc43)O[C@@H]2COP(=O)(S)O[C@H]2C[C@H](n3cc(C)c(=O)[nH]c3=O)O[C@@H]2COP(=O)(S)O[C@H]2C[C@H](n3ccc(N)nc3=O)O[C@@H]2COP(=O)(S)O[C@H]2C[C@H](n3cc(C)c(=O)[nH]c3=O)O[C@@H]2COP(=O)(S)O[C@H]2C[C@H](n3cnc4c(N)ncnc43)O[C@@H]2COP(=O)(S)O[C@H]2C[C@H](n3cc(C)c(=O)[nH]c3=O)O[C@@H]2COP(=O)(S)O[C@H]2C[C@H](n3ccc(N)nc3=O)O[C@@H]2CO)[C@H]1OP(=O)(S)OC[C@H]1O[C@@H](n2cc(C)c(=O)[nH]c2=O)C[C@@H]1OP(=O)(S)OC[C@H]1O[C@@H](n2cc(C)c(=O)[nH]c2=O)C[C@@H]1OP(=O)(S)OC[C@H]1O[C@@H](n2ccc(N)nc2=O)C[C@@H]1OP(=O)(S)OC[C@H]1O[C@@H](n2cc(C)c(=O)[nH]c2=O)C[C@@H]1OP(=O)(S)OC[C@H]1O[C@@H](n2ccc(N)nc2=O)C[C@@H]1OP(=O)(S)OC[C@H]1O[C@@H](n2cc(C)c(=O)[nH]c2=O)C[C@@H]1OP(=O)(S)OC[C@H]1O[C@@H](n2cnc3c(=O)[nH]c(N)nc32)C[C@@H]1OP(=O)(S)OC[C@H]1O[C@@H](n2cc(C)c(=O)[nH]c2=O)C[C@@H]1O (stereo not given in full),Activity,Mus musculus [1],inactive
same,inhibition in vivo at 5 mg/kg,Mus musculus [2],50%
same,inhibition (INH),Mus musculus [3],85%
same,inhibition in vivo at 5 mg/kg,Mus musculus [4],50%
same,Activity,Mus musculus [5],inactive
same,Activity,Mus musculus [6],inactive
same,inhibition in vivo at 5 mg/kg,Mus musculus [7],50%
same,inhibition (INH),Mus musculus [8],46%
same,inhibition in vivo at 5 mg/kg,Mus musculus [9],50%
same,Activity,Mus musculus [10],inactive
same,inhibition in vivo at 5 mg/kg,Mus musculus [11],50%
same,Activity,Mus musculus [12],inactive
same,inhibition in vivo at 5 mg/kg,Mus musculus [13],50%
same,Activity,Mus musculus [14],inactive
same,inhibition in vivo at 5 mg/kg,Mus musculus [15],50%
same,inhibition in vivo at 5 mg/kg,Mus musculus [16],50%
same,Activity,Mus musculus [17],inactive
same,Activity,Mus musculus [18],inactive
same,inhibition in vivo at 5 mg/kg,Mus musculus [19],50%
same,Activity,Mus musculus [20],Dose-dependent effect
